Results: ChEMBL document CHEMBL2069235, “Synthesis and biological evaluation of tyrosine modified analogues of the α4β7 integrin inhibitor biotin-R₈ERY” (Bioorg Med Chem, 2012)
Activity calls are given as the source filed them. No cut-off for these calls is given here. *1 amine or outer side, *2 acyl side, *3 side chain or, on linkers, in order; H or OH if unused. Where a SMILES comes first, the peptide text is derived from it. [ ]: non-standard residue; d: D form. The star is where a group is joined. X2 = CCc1ccc(-c2ccc(C[C@H](N[*:1])C(=O)[*:2])cc2)cc1; Biotin = O=C1N[C@H]2[C@H](CS[C@H]2CCCCC(=O)*)N1; X1 = O=C([C@H](Cc1ccc(C2CCCCC2)cc1)N[*:1])[*:2]; Bip = N[C@@H](Cc1ccc(-c2ccccc2)cc1)C(=O)O

Assays:
Assay type in all cases: cell-based
[1] = molecular target: T1, Integrin alpha-4/beta-7 (Mus musculus) (UniProt Q00651+P26011); test: Inhibition of alpha4beta7 assessed as inhibition of Mn(2+)-activated adhesion of mouse TK-1 T cells to mouse MAdCAM-1 at 25 uM incubated for 1 hr by cell adhesion assay
In short: (§1)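 TK-1 cells (mouse AKR/Cum α4β7+/α4β1− CD8 T lymphoma), grown at 37 °C in RPMI 1640 with 10% FCS and 0.05 mM β-mercaptoethanol, were washed and held 1 h at room temperature in HBSS/10 mM Hepes with peptide. They were then activated with 2 mM MnCl₂ and added at 10⁶ cells/well to glass slides coated with mouse MAdCAM-1-Fc (10 μg/ml, FBS-blocked). Adhesion ran 30 min.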

[2] = molecular target: T1, Integrin alpha-4/beta-7 (Mus musculus); test: Inhibition of alpha4beta7 assessed as inhibition of Mn(2+)-activated adhesion of mouse TK-1 T cells to mouse MAdCAM-1 at <5 to 10 uM incubated for 1 hr by cell adhesion assay; in short: as §1
[3] = molecular target: T1, Integrin alpha-4/beta-7 (Mus musculus); test: Inhibition of alpha4beta7 assessed as inhibition of Mn(2+)-activated adhesion of mouse TK-1 T cells to mouse MAdCAM-1 at 100 uM incubated for 1 hr by cell adhesion assay; in short: as §1
Integrin alpha-4/beta-7 = molecular target: T2, Integrin alpha-4/beta-7 (Mus musculus, UniProt P26011+Q00651); test: Inhibition of alpha4beta7 assessed as inhibition of Mn(2+)-activated adhesion of mouse TK-1 T cells to mouse MAdCAM-1 incubated for 1 hr by cell adhesion assay
T2 sequence (Q00651 whole entry): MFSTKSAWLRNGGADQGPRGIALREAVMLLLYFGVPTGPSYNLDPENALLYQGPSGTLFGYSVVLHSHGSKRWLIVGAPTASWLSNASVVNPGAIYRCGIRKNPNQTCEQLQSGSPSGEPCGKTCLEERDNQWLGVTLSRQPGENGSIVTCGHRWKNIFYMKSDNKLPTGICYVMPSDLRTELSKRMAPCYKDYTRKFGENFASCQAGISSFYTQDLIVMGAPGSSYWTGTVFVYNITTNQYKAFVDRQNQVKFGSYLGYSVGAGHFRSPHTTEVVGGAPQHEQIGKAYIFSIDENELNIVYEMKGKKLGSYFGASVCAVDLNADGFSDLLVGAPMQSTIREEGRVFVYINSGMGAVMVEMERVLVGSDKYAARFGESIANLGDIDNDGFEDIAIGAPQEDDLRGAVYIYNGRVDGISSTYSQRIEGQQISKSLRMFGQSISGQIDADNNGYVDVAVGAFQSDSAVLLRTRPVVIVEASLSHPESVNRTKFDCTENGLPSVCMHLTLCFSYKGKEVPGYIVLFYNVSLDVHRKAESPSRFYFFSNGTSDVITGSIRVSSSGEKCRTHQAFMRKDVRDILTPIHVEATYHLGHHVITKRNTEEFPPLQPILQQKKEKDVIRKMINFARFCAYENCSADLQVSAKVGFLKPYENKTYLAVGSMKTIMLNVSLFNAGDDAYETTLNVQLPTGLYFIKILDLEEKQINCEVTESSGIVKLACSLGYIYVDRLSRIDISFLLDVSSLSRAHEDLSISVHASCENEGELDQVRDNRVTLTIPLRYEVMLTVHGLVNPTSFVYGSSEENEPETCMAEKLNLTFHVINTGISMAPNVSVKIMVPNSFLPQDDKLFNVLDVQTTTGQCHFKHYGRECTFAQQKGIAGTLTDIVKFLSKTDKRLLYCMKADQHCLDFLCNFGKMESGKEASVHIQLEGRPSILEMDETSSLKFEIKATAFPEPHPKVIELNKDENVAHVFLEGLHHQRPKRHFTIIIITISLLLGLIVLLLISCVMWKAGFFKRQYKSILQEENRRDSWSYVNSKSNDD
T2 sequence (P26011 whole entry): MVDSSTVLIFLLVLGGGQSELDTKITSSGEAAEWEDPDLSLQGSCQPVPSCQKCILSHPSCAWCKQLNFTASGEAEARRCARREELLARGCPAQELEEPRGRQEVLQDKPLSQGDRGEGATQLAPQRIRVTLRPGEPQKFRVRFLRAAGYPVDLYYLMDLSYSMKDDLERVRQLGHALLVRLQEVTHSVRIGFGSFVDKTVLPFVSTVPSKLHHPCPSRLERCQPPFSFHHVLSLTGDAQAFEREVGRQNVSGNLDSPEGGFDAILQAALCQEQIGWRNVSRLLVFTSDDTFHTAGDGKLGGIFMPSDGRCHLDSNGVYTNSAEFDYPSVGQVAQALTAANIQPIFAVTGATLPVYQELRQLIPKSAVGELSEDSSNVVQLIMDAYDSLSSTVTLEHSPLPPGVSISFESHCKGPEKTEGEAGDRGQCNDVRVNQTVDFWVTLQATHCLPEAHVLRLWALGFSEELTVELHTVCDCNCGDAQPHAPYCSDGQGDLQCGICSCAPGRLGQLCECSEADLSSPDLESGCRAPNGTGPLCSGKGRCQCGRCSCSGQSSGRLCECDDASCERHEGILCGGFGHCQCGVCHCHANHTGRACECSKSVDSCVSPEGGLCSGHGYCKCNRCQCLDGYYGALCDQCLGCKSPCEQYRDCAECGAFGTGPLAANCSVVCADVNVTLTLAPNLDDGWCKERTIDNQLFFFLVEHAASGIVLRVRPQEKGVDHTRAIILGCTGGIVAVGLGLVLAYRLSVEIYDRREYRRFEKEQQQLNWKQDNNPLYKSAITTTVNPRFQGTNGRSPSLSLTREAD
In short: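 TK-1 cells (mouse AKR/Cum CD8+ α4β7+/α4β1− T lymphoma), cultured at 37 °C in RPMI 1640 with 10% FCS and 0.05 mM β-mercaptoethanol. HBSS/10 mM Hepes buffer; cells preincubated with peptide 1 h at room temperature, then activated with MnCl2 to 2 mM. Added at 10⁶ cells/well to glass slides coated with mouse MAdCAM-1-Fc (10 µg/ml, 4 °C overnight, FBS-blocked); adhesion 30 min at room temperature.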

[4] = molecular target: T1, Integrin alpha-4/beta-7 (Mus musculus); test: Inhibition of alpha4beta7 assessed as inhibition of Mn(2+)-activated adhesion of mouse TK-1 T cells to mouse MAdCAM-1 at 50 uM incubated for 1 hr by cell adhesion assay; in short: as §1

With N=C(N)NCCC[C@H](NC(=O)CCCC[C@@H]1SC[C@@H]2NC(=O)N[C@@H]21)C(=O)N[C@@H](CCCNC(=N)N)C(=O)N[C@@H](CCCNC(=N)N)C(=O)N[C@@H](CCCNC(=N)N)C(=O)N[C@@H](CCCNC(=N)N)C(=O)N[C@@H](CCCNC(=N)N)C(=O)N[C@@H](CCCNC(=N)N)C(=O)N[C@@H](CCCNC(=N)N)C(=O)N[C@@H](CCC(=O)O)C(=O)N[C@@H](CCCNC(=N)N)C(=O)N[C@@H](Cc1ccc(-c2ccccc2)cc1)C(=O)O (Biotin-RRRRRRRRER[Bip]-OH) the inhibition [1] was “Active”, the inhibition [2] was “Active” and the inhibition [3] was 91.3%. For the same compound, the IC50 (Integrin alpha-4/beta-7) was 7.3 µM and the inhibition [4] was 80.2%.
With N=C(N)NCCC[C@H](NC(=O)[C@H](CCCNC(=N)N)NC(=O)[C@H](CCCNC(=N)N)NC(=O)[C@H](CCCNC(=N)N)NC(=O)[C@H](CCCNC(=N)N)NC(=O)[C@H](CCCN=C(N)N)NC(=O)[C@H](CCCN=C(N)N)NC(=O)[C@H](CCCN=C(N)N)NC(=O)CCCC[C@@H]1SC[C@@H]2NC(=O)N[C@@H]21)C(=O)N[C@@H](CCC(=O)O)C(=O)N[C@@H](CCCN=C(N)N)C(=O)N[C@@H](Cc1ccc(C2CCCCC2)cc1)C(=O)O (Biotin-RRRRRRRRER[X1]-OH) the IC50 (Integrin alpha-4/beta-7) was 19 µM.
In the case of CCc1ccc(-c2ccc(C[C@H](NC(=O)[C@H](CCCNC(=N)N)NC(=O)[C@H](CCC(=O)O)NC(=O)[C@H](CCCNC(=N)N)NC(=O)[C@H](CCCNC(=N)N)NC(=O)[C@H](CCCNC(=N)N)NC(=O)[C@H](CCCNC(=N)N)NC(=O)[C@H](CCCNC(=N)N)NC(=O)[C@H](CCCNC(=N)N)NC(=O)[C@H](CCCNC(=N)N)NC(=O)[C@H](CCCNC(=N)N)NC(=O)CCCC[C@@H]3SC[C@@H]4NC(=O)N[C@@H]43)C(=O)O)cc2)cc1 (Biotin-RRRRRRRRER[X2]-OH), the inhibition [1] is reported as “Active”, the inhibition [2] is reported as “Active” and the inhibition [3] is reported as 74.2%. It also gave an IC50 (Integrin alpha-4/beta-7) of 14.3 µM and an inhibition [4] of 58%.
